# In ChEMBL document CHEMBL1128597, “Picornavirus inhibitors: trifluoromethyl substitution provides a global protective effect against hepatic metabolism” (J Med Chem, 1995):
# Experiment: t1/2 in monkey liver microsomes
# Assay type: ADME, Microsome
# Conditions: simiiformes
row,Structure (SMILES),half-life
1,Cc1cc(CCCOc2c(C)cc(-c3noc(C(F)F)n3)cc2C)on1,1.42 h
2,COCc1cc(CCCOc2c(C)cc(-c3noc(C(F)(F)F)n3)cc2C)on1,1.58 h
3,Cc1cc(CCCOc2c(C)cc(-c3noc(C(Cl)(Cl)Cl)n3)cc2C)on1,0.183 h
4,Cc1cc(CCCOc2c(C)cc(-c3noc(CF)n3)cc2C)on1,0.233 h
5,Cc1ccc(CCCOc2c(C)cc(-c3noc(C(F)(F)F)n3)cc2C)cn1,1.97 h
6,Cc1cc(CCCOc2c(C)cc(-c3noc(C(N)=O)n3)cc2C)on1,2.3 h
7,Cc1ccc(CCCOc2c(C)cc(-c3noc(C)n3)cc2C)cn1,1.37 h
8,Cc1nc(-c2cc(C)c(OCCCc3cccc(F)n3)c(C)c2)no1,0.283 h
9,Cc1cc(CCCOc2c(C)cc(-c3noc(C(C)(F)F)n3)cc2C)on1,1.1 h
10,Cc1cc(CCCOc2c(C)cc(-c3noc(C#N)n3)cc2C)on1,0.283 h
11,CCOc1nc(-c2cc(C)c(OCCCc3cc(C)no3)c(C)c2)no1,> 2.5 h
12,CC(=O)c1ccc(CCCOc2c(C)cc(-c3noc(C(F)(F)F)n3)cc2C)o1,1.05 h
13,Cc1cc(CCCOc2c(C)cc(-c3noc(CC(F)(F)F)n3)cc2C)on1,0.533 h
14,Cc1cc(CCCOc2c(C)cc(-c3noc(C4CC4)n3)cc2C)on1,2.23 h
15,CCc1cc(CCCOc2c(C)cc(-c3noc(C(F)(F)F)n3)cc2C)on1,> 2.5 h
16,CCc1cc(CCCOc2c(C)cc(-c3noc(C)n3)cc2C)on1,0.183 h
17,COc1nc(-c2cc(C)c(OCCCc3cc(C)no3)c(C)c2)no1,0.55 h

row,Structure (SMILES),half-life
1,Cc1cc(-c2noc(C3CC3)n2)cc(C)c1OCCCc1cc(C2CC2)no1,> 2.5 h
2,COCc1cc(CCCOc2c(C)cc(-c3noc(C)n3)cc2C)on1,0.5 h
3,Cc1cc(-c2noc(C3CC3)n2)cc(C)c1OCCCc1cc(CO)no1,> 2.5 h
4,Cc1cc(-c2noc(C(F)(F)F)n2)cc(C)c1OCCCc1cc(C[S+](C)[O-])no1 (centres undefined),> 2.5 h
5,Cc1cc(CCCOc2c(C)cc(-c3noc(C)n3)cc2C)on1,0.45 h
6,CCc1cc(CCCOc2c(C)cc(-c3noc(C4CC4)n3)cc2C)on1,0.9 h
7,Cc1cc(-c2noc(C3CC3)n2)cc(C)c1OCCCc1cc(OCCO)no1,> 2.5 h
8,Cc1cc(-c2noc(C(F)(F)F)n2)cc(C)c1OCCCc1cc(CS(C)(=O)=O)no1,> 2.5 h
9,CCOc1cc(CCCOc2c(C)cc(-c3noc(C4CC4)n3)cc2C)on1,> 2.5 h
10,Cc1cc(-c2noc(C(F)(F)F)n2)cc(C)c1OCCCc1cc(CO)no1,> 2.5 h
11,CCOCc1cc(CCCOc2c(C)cc(-c3noc(C(F)(F)F)n3)cc2C)on1,> 2.5 h
12,COCc1cc(CCCOc2c(C)cc(-c3noc(C4CC4)n3)cc2C)on1,> 2.5 h
13,CC(=O)c1ccc(CCCOc2c(C)cc(-c3noc(C)n3)cc2C)o1,0.617 h
14,Cc1nc(-c2cc(C)c(OCCCc3cc(C(F)(F)F)no3)c(C)c2)no1,0.55 h
15,Cc1cc(-c2noc(C(F)(F)F)n2)cc(C)c1OCCCc1cccc(F)n1,> 2.5 h
16,Cc1cc(CCCOc2c(C)cc(-c3noc(C(F)(F)F)n3)cc2C)on1 [PLECONARIL],> 2.5 h

# Experiment: Tested for pharmacokinetic parameter in fasted Beagle dogs (Area Under Curve value) iv administration.
# Assay type: ADME, organism-based, Canis lupus familiaris
# Conditions: dog, in vivo
# In short: (§1)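 Single intravenous bolus of 10 mg/kg given to fasted beagle dogs. Plasma was extracted with hexane and assayed by GC with electron-capture detection or by reverse-phase HPLC, depending on the analyte. Concentrations below the minimum quantifiable level were ignored when computing means. Half-life and CL were derived from plasma profiles by model-independent methods, and AUC by the trapezoidal rule.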
row,Structure (SMILES),AUC
1,Cc1cc(CCCOc2c(C)cc(-c3noc(C(F)(F)F)n3)cc2C)on1 [PLECONARIL],11800 ng·h/mL
2,Cc1cc(CCCCCOc2c(Cl)cc(C3=NCCO3)cc2Cl)on1 [WIN-54954],4910 ng·h/mL

# Experiment: Tested for pharmacokinetic parameter in fasted Beagle dogs (Clearance value of the compound) iv administration.
# Assay type: ADME, organism-based, Canis lupus familiaris
# Conditions: dog, in vivo
# In short: as §1
row,Structure (SMILES),clearance
1,Cc1cc(CCCOc2c(C)cc(-c3noc(C(F)(F)F)n3)cc2C)on1 [PLECONARIL],12.8 mL/min/kg
2,Cc1cc(CCCCCOc2c(Cl)cc(C3=NCCO3)cc2Cl)on1 [WIN-54954],31.8 mL/min/kg

# Experiment: Tested for pharmacokinetic parameter in fasted Beagle dogs (Half-life) iv administration.
# Assay type: ADME, organism-based, Canis lupus familiaris
# Conditions: dog, in vivo
# In short: as §1
row,Structure (SMILES),half-life
1,Cc1cc(CCCOc2c(C)cc(-c3noc(C(F)(F)F)n3)cc2C)on1 [PLECONARIL],27 h
2,Cc1cc(CCCCCOc2c(Cl)cc(C3=NCCO3)cc2Cl)on1 [WIN-54954],7 h
